The source of these data is ChEMBL document CHEMBL4819096, “Antibacterial activity of noscapine analogs” (Bioorg Med Chem Lett, 2021).

≈ marks a conversion by molar mass, not a printed value. Calls of active or inactive are those of the source. The calls are words filed in the database; no cut-off is given here.

One may read the CC50 as the concentration at which the toxic effect on the cells reaches its halfway point. In general, MIC refers to the lowest concentration found to suppress growth.

The subject of data set [1] is Hafnia alvei. Nature of the data set: Antibacterial activity against Ampicillin resistant Hafnia alvei O31 assessed as inhibition of bacterial growth measured after 16 to 20 hrs by two-fold serial microbroth dilution method. Format: functional, organism-based. The following applies: time 16-20 hrs. The method, boiled down: (§1)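 Broth microdilution MIC in LB and M9 medium. Inoculum adjusted to about 5 × 10⁵ cells/ml. Compound serially diluted twofold. Plates covered and incubated at 37 °C with shaking. OD600 read; MIC taken as the lowest concentration giving no growth after 16–20 h.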
(In general: In broth dilution the organism is exposed to a series of concentrations in liquid medium.)

The subject of data set [2] is Klebsiella oxytoca. Kind of data set: Antibacterial activity against Klebsiella oxytoca R48 assessed as inhibition of bacterial growth measured after 16 to 20 hrs by two-fold serial microbroth dilution method. Format: functional, organism-based. The conditions noted are these: time 16-20 hrs. The method, boiled down:
(§2)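 Broth microdilution in LB and M9 medium. Inoculum adjusted to about 5 × 10⁵ cells/ml. Compound diluted twofold serially in microplate wells, then plates covered and incubated at 37 °C with shaking. Growth read as OD600. MIC taken as the lowest concentration giving no growth after 16–20 h.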

The subject of data set [3] is Staphylococcus aureus. Nature of the data set: Antibacterial activity against Fosfomycin resistant Staphylococcus aureus ATCC USA 206 assessed as inhibition of bacterial growth measured after 16 to 20 hrs by two-fold serial microbroth dilution method. In kind it is functional, organism-based. The following applies: time 16-20 hrs. The method, boiled down: as §1
The subject of data set [4] is Proteus vulgaris. Kind of data set: Antibacterial activity against Proteus vulgaris O41 assessed as inhibition of bacterial growth measured after 16 to 20 hrs by two-fold serial microbroth dilution method. Format: functional, organism-based. The conditions noted are these: time 16-20 hrs. The method, boiled down: as §2
Data set [5] deals with Pseudomonas aeruginosa. Kind of data set: Antibacterial activity against Pseudomonas aeruginosa R42 assessed as inhibition of bacterial growth measured after 16 to 20 hrs by two-fold serial microbroth dilution method. Format: functional, organism-based. The conditions noted are these: time 16-20 hrs. An outline of the steps: as §2
Data set [6] concerns Candida albicans. Nature of the data set: Antibacterial activity against ampicillin/cefotaxime/tetracycline/ceftriaxone/fosfomycin-resistant Candida albicans 181210169-1 assessed as inhibition of fungal growth measured after 16 to 20 hrs by two-fold serial microbroth dilution method. In kind it is functional, organism-based. The conditions noted are these: time 16-20 hrs. An outline of the steps: as §1

Data set [7] relates to Citrobacter koseri. Nature of the data set: Antibacterial activity against Citrobacter koseri R38 assessed as inhibition of bacterial growth measured after 16 to 20 hrs by two-fold serial microbroth dilution method. Format: functional, organism-based. The conditions noted are these: time 16-20 hrs. An outline of the steps: as §2
Data set [8] relates to Enterobacter. Kind of data set: Antibacterial activity against Enterobacter sp. O54 assessed as inhibition of bacterial growth measured after 16 to 20 hrs by two-fold serial microbroth dilution method. In kind it is functional, organism-based. The following applies: time 16-20 hrs. The method, boiled down: as §2
The test system of data set [9] is Klebsiella pneumoniae. Kind of data set: Antibacterial activity against ampicillin/fosfomycin-resistant Klebsiella pneumonia 181210171-2 assessed as inhibition of bacterial growth measured after 16 to 20 hrs by two-fold serial microbroth dilution method. In kind it is functional, organism-based. The conditions noted are these: time 16-20 hrs. The method, boiled down: as §1

The nature of data set [10]: Cytotoxicity against human HEK293 cells assessed as reduction in cell viability measured after 28 hrs by PrestoBlue reagent based fluorescence analysis. An outline of the steps:
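HEK293 cells seeded at 25*10³ per well in DMEM with 10% FBS, 2 mM L-Glu and 50 µg/ml gentamicin. Cells held 24 h at 37 °C, 5% CO2 before compound was added (final DMSO 0.1%), then incubated 28 h. Viability read by PrestoBlue fluorescence at 590 nm, expressed relative to 0.1% DMSO control (100%). CC50 derived by curve fitting.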

In data set [11] the test system is Escherichia coli. Kind of data set: Antibacterial activity against Escherichia coli assessed as inhibition of bacterial growth measured after 16 to 20 hrs by two-fold serial microbroth dilution method. In kind it is functional. The conditions noted are these: time 16-20 hrs. The method, boiled down: as §2
Data set [12] deals with Proteus sp. Kind of data set: Antibacterial activity against ampicillin/cefotaxime/tetracycline/ceftriaxone/fosfomycin-resistant Proteus sp. O14 assessed as inhibition of bacterial growth measured after 16 to 20 hrs by two-fold serial microbroth dilution method. In kind it is functional, organism-based. The conditions noted are these: time 16-20 hrs. An outline of the steps: as §1

Data set [13] deals with Enterobacter cloacae. Kind of data set: Antibacterial activity against ampicillin/cefotaxime/tetracycline/ceftriaxone-resistant Enterobacter cloacae O3 assessed as inhibition of bacterial growth measured after 16 to 20 hrs by two-fold serial microbroth dilution method. In kind it is functional, organism-based. The following applies: time 16-20 hrs. The method, boiled down: as §1

The subject of data set [14] is Morganella morganii. Kind of data set: Antibacterial activity against Morganella morganii R36 assessed as inhibition of bacterial growth measured after 16 to 20 hrs by two-fold serial microbroth dilution method. The conditions noted are these: time 16-20 hrs. In kind it is functional, organism-based. The method, boiled down: as §2
The subject of data set [15] is Bacillus subtilis. Nature of the data set: Antibacterial activity against Bacillus subtilis 3HM assessed as inhibition of bacterial growth measured after 16 to 20 hrs by two-fold serial microbroth dilution method. Format: functional, organism-based. The conditions noted are these: time 16-20 hrs. An outline of the steps: as §2
For data set [16], the system named is Escherichia coli. Kind of data set: Antibacterial activity against ampicillin/cefotaxime/tetracycline/ceftriaxone-resistant Escherichia coli mx7 assessed as inhibition of bacterial growth measured after 16 to 20 hrs by two-fold serial microbroth dilution method. In kind it is functional, organism-based. The conditions noted are these: time 16-20 hrs. An outline of the steps:
as §1

In data set [17] the test system is Aeromonas. Nature of the data set: Antibacterial activity against Aeromonas sp. O9 assessed as inhibition of bacterial growth measured after 16 to 20 hrs by two-fold serial microbroth dilution method. In kind it is functional, organism-based. The conditions noted are these: time 16-20 hrs. The method, boiled down: as §2
Data set [18] concerns Pseudomonas aeruginosa. Nature of the data set: Antibacterial activity against ampicillin/cefotaxime-resistant Pseudomonas aeruginosa ATCC 27853 assessed as inhibition of bacterial growth measured after 16 to 20 hrs by two-fold serial microbroth dilution method. In kind it is functional, organism-based. The conditions noted are these: time 16-20 hrs. The method, boiled down:
as §1

The subject of data set [19] is Klebsiella aerogenes. Nature of the data set: Antibacterial activity against Enterobacter aerogenes R41 assessed as inhibition of bacterial growth measured after 16 to 20 hrs by two-fold serial microbroth dilution method. In kind it is functional, organism-based. The following applies: time 16-20 hrs. The method, boiled down: as §2
The test system of data set [20] is Escherichia coli. Kind of data set: Antibacterial activity against Escherichia coli ATCC25922 assessed as inhibition of bacterial growth measured after 16 to 20 hrs by two-fold serial microbroth dilution method. In kind it is functional, organism-based. The conditions noted are these: ATCC 25922, time 16-20 hrs. The method, boiled down:
as §2

For the molecule `COc1c2c(cc3c1C(CC(=O)/C=C/C1CC=C(C)CC1C)[N+](C)(C)CC3)OCO2` (stereo not given), the result in data set [1], in [2], in data set [4], in data set [5], in data set [7] and in [8] was inactive. Also, the result in [9], in data set [12], in [13], in data set [17], in [18] and in data set [19] was inactive. For the same molecule, the outcome in [3], in data set [6], in [14], in data set [15], in data set [16] and in data set [20] was Active. In addition, in [10], the CC50 at 28 h stood at 10.4 µM. In addition, in data set [11], the minimum inhibitory concentration (MIC) turned out to be 46.3 µM.
Consider `COc1c2c(cc3c1C(CC(=O)c1ccc4c5c(cccc15)CC4)[N+](C)(C)CC3)OCO2` (stereo not given), for which the result in [1], in [2], in data set [3], in [4], in [5] and in data set [6] was inactive. For the same molecule, the outcome in data set [7], in data set [8], in data set [9], in data set [12], in data set [13] and in data set [14] was inactive. For the same molecule, the result in [16], in data set [17], in data set [18], in data set [19] and in data set [20] was inactive. Further, the 50% cytotoxic concentration (CC50) at 28 h in data set [10] turned out to be 17 µM. For the same molecule, the MIC in data set [11] was found to be 12.2 µM. For the same molecule, the result in data set [15] was Active.
As for `CCOc1ccc(/C=C/C(=O)CC2c3c(cc4c(c3OC)OCO4)CC[N+]2(C)C)cc1` (stereo not given), the outcome in data set [1], in [2], in data set [5], in [6], in [7] and in data set [8] was inactive. Also, the outcome in [9], in data set [12], in [13], in data set [14], in data set [15] and in data set [16] was inactive. The outcome in [17], in data set [18], in data set [19] and in [20] was inactive. Besides, the result in [3] and in data set [4] was Active. Moreover, in [10], the CC50 at 28 h stood at 17.8 µM. For the same molecule, in [11], the MIC is 90.7 µM.
Regarding `COc1c2c(cc3c1C(CC(=O)c1c(O)n(C)c(=S)n(C)c1=O)N(C)CC3)OCO2` (stereo not given), the outcome in data set [1], in data set [2], in [4], in data set [5], in data set [7] and in data set [9] was inactive. Moreover, the result in data set [12], in [13], in [14], in data set [16], in data set [17] and in [18] was inactive. Further, the result in [19] and in data set [20] was inactive. Further, the outcome in data set [3], in data set [6], in [8] and in data set [15] was Active. Further, the cytotoxic concentration (CC50) at 28 h in data set [10] was greater than 100 µM. Besides, the minimal inhibitory concentration (MIC) in data set [11] is 115 µM (≈ 50 µg/mL).
Consider `COc1c2c(cc3c1C(CC(=O)/C=C/C1C(C)=CCCC1(C)C)[N+](C)(C)CC3)OCO2` (stereo not given), for which the result in data set [1], in [2], in [3], in data set [4], in data set [5] and in data set [6] was inactive. For the same molecule, the result in [7], in [8], in data set [9], in data set [12], in data set [13] and in data set [14] was inactive. In addition, the result in data set [16], in [17], in [18], in data set [19] and in data set [20] was inactive. The CC50 at 28 h in [10] came to 16.2 µM. Moreover, the minimal inhibitory concentration (MIC) in data set [11] is 22.6 µM. For the same molecule, the outcome in data set [15] was Active.
Take `COc1c2c(cc3c1C(CC(=O)c1ccc(CC(C)C)cc1)[N+](C)(C)CC3)OCO2` (stereo not given): the result in data set [1], in data set [2], in data set [3], in [4], in [5] and in data set [6] was Active. Moreover, the result in data set [7], in data set [8], in data set [9], in data set [12], in data set [13] and in data set [14] was Active. Besides, the outcome in data set [15], in data set [16], in [17], in data set [19] and in [20] was Active. Also, the CC50 at 28 h in data set [10] was 13.3 µM. Besides, in data set [11], the MIC turned out to be 23.3 µM. Further, the result in data set [18] was inactive.
